Key:
[1] = Phase I DDI study: pevonedistat plasma PK alone and with itraconazole; assay type: in vivo, human; conditions: for AUC(0-t) / AUC(0-inf) / Cmax / clearance / half-life: human, plasma; for AUC(0-t): AUClast; for Cmax: C max; for clearance: CL; for half-life: t 1/2, mean (standard deviation)
How it was run: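 Single IV pevonedistat given on day 1 alone and on day 8 with the CYP3A inhibitor. K2EDTA plasma was sampled within 1 h predose, at end of infusion, and at 0.5, 1, 2, 3, 4, 8, 12, 24, 48 and 72 h postdose. Samples were assayed by two GLP-validated LC–MS/MS methods (0.0500–25.0 and 1.00–500 ng mL−1). Noncompartmental PK was used. Day 8/day 1 geometric mean ratios with 90% CIs came from ANOVA (subject random), back-transformed.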

Safety and tolerability = assay type: in vivo, human
How it was run: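 Patients had advanced solid tumours and ECOG PS 0–1. AEs were graded by NCI CTCAE v4.03 and monitored from the first dose of any study drug until 30–40 days after the last dose. The safety population was all patients receiving at least one pevonedistat dose.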

[2] = Pevonedistat 8 mg m^−2, + itraconazole (day 8) vs alone (day 1), n = 13
[3] = Pevonedistat 15 mg m^−2, + itraconazole (day 8) vs alone (day 1), n = 6
[4] = Pevonedistat 20 mg m^−2, + itraconazole (day 8) vs alone (day 1), n = 14
[5] = dose‐normalized PK, 8–20 mg m^−2 pooled, + itraconazole vs alone, n = 33
[6] = intravenous, 8 mg, geometric LS mean reference condition (day 1), Pevonedistat 8 mg m^−2 alone, itraconazole cohort, n = 13
[7] = intravenous, 15 mg, geometric LS mean reference condition (day 1), Pevonedistat 15 mg m^−2 alone, itraconazole cohort, n = 6
[8] = intravenous, 20 mg, geometric LS mean reference condition (day 1), Pevonedistat 20 mg m^−2 alone, itraconazole cohort, n = 14
[9] = intravenous, geometric LS mean test condition (day 8), Pevonedistat 8 mg m^−2 + itraconazole, n = 13, value from n − 1 patients
[10] = intravenous, geometric LS mean test condition (day 8), Pevonedistat 15 mg m^−2 + itraconazole, n = 6
[11] = intravenous, geometric LS mean test condition (day 8), Pevonedistat 20 mg m^−2 + itraconazole, n = 14
[12] = iv, 8 mg, geometric mean (% CV), 8 mg m^−2 IV single dose, – itraconazole (day 1), n=13
[13] = iv, 20 mg, geometric mean (% CV), 20 mg m^−2 IV single dose, – itraconazole (day 1), n=14
[14] = integrated analysis, 8–20 mg m^−2, n = 33
[15] = Pevonedistat 8 mg m^−2 + fluconazole (n = 13)
[16] = Pevonedistat 8 mg m^−2 + itraconazole (n = 13)

For `NS(=O)(=O)OC[C@@H]1C[C@@H](n2ccc3c(N[C@H]4CCc5ccccc54)ncnc32)C[C@@H]1O` [Pevonedistat], the “AUClast, geometric LS mean ratio (test/reference) (90% CI)” value [1, 2] was 121.57 (110.92–133.24) %, the “AUC∞, geometric LS mean ratio (test/reference) (90% CI)” value [1, 2] was 122.95 (112.13–134.82) % and the “C max, geometric LS mean ratio (test/reference) (90% CI)” value [1, 2] was 113.05 (85.35–149.74) %. The “AUClast, geometric LS mean ratio (test/reference) (90% CI)” value [1, 3] was 130.16 (106.99–158.35) %, the “AUC∞, geometric LS mean ratio (test/reference) (90% CI)” value [1, 3] was 132.70 (111.10–158.49) % and the “C max, geometric LS mean ratio (test/reference) (90% CI)” value [1, 3] was 159.55 (89.97–282.96) %. For the same compound, the “AUClast, geometric LS mean ratio (test/reference) (90% CI)” value [1, 4] was 101.36 (90.72–113.23) %, the “AUC∞, geometric LS mean ratio (test/reference) (90% CI)” value [1, 4] was 100.89 (91.14–111.68) % and the “C max, geometric LS mean ratio (test/reference) (90% CI)” value [1, 4] was 77.26 (55.19–108.17) %. For the same compound, the “Dose‐normalized AUClast, geometric LS mean ratio (test/reference) (90% CI)” value [1, 5] was 113.61 (105.65–122.18) %, the “Dose‐normalized AUC∞, geometric LS mean ratio (test/reference) (90% CI)” value [1, 5] was 114.24 (106.54–122.50) % and the “Dose‐normalized C max, geometric LS mean ratio (test/reference) (90% CI)” value [1, 5] was 102.41 (83.12–126.19) %. For the same compound, the AUC(0-t) [1, 6] was 459 ng·h/mL, the AUC(0-inf) [1, 6] was 465 ng·h/mL and the AUC(0-t) [1, 7] was 793 ng·h/mL. For the same compound, the AUC(0-inf) [1, 7] was 798 ng·h/mL, the AUC(0-t) [1, 8] was 1110 ng·h/mL and the AUC(0-inf) [1, 8] was 1120 ng·h/mL. For the same compound, the AUC(0-t) [1, 9] was 558 ng·h/mL, the AUC(0-t) ([1]; intravenous, geometric LS mean test condition (day 8), Pevonedistat 15 mg m^−2 + itraconazole, n = 6, value from n − 1 patients) was 1030 ng·h/mL and the AUC(0-t) ([1]; intravenous, geometric LS mean test condition (day 8), Pevonedistat 20 mg m^−2 + itraconazole, n = 14, value from n − 1 patients) was 1130 ng·h/mL. The AUC(0-inf) [1, 9] was 572 ng·h/mL, the AUC(0-inf) [1, 10] was 1060 ng·h/mL and the AUC(0-inf) [1, 11] was 1130 ng·h/mL. The Cmax ([1]; intravenous, geometric LS mean test condition (day 8), Pevonedistat 8 mg m^−2 + itraconazole, n = 13) was 66.8 ng/mL, the Cmax [1, 10] was 193 ng/mL and the Cmax [1, 11] was 137 ng/mL. It also gave an AUC(0-inf) [1, 12] of 465 ng·h/mL, a clearance [1, 12] of 487 mL/min and a half-life ([1]; iv, 8 mg, 8 mg m^−2 IV single dose, – itraconazole (day 1), n=13) of 10.8 h. It also gave an AUC(0-inf) ([1]; iv, 15 mg, geometric mean (% CV), 15 mg m^−2 IV single dose, – itraconazole (day 1), n=6) of 798 ng·h/mL, a half-life ([1]; iv, 15 mg, 15 mg m^−2 IV single dose, – itraconazole (day 1), n=6) of 9.8 h and an AUC(0-inf) [1, 13] of 1120 ng·h/mL. For the same compound, the clearance [1, 13] was 597 mL/min, the half-life ([1]; iv, 20 mg, 20 mg m^−2 IV single dose, – itraconazole (day 1), n=14) was 10 h and the half-life ([1]; iv, 8 mg m^−2 IV single dose, + itraconazole (day 8), n=13) was 13.5 h. The half-life ([1]; iv, 15 mg m^−2 IV single dose, + itraconazole (day 8), n=6) was 11 h, the half-life ([1]; iv, 20 mg m^−2 IV single dose, + itraconazole (day 8), n=14) was 10.8 h and the “Dose‐normalized AUC∞ geometric mean ratio, presence vs. absence of itraconazole” value [1, 14] was 1.14. The “Increase in geometric mean dose‐normalized AUC∞ with itraconazole” value [1, 14] was 14%, the “AUC∞ geometric mean ratio, presence vs. absence of itraconazole” value ([1]; pevonedistat 8 mg m^−2) was 1.23 and the “Increase in pevonedistat plasma systemic exposure with concomitant itraconazole” value ([1]; pevonedistat 8 mg m^−2 single dose) was 23%. For the same compound, the “AUC∞ geometric mean ratio, presence vs. absence of itraconazole” value ([1]; pevonedistat 20 mg m^−2) was 1.01, the “Patients who discontinued study treatment due to AEs” value (Safety and tolerability; N = 51) was 12% and the “Abdominal pain, patients with AE” value (Safety and tolerability; [15]) was 1 (8) n (%). For the same compound, the “Anaemia, patients with AE” value (Safety and tolerability; [15]) was 3 (23) n (%), the “Asthenia, patients with AE” value (Safety and tolerability; [15]) was 3 (23) n (%) and the “Constipation, patients with AE” value (Safety and tolerability; [15]) was 3 (23) n (%). The “Cough, patients with AE” value (Safety and tolerability; [15]) was 2 (15) n (%), the “Decreased appetite, patients with AE” value (Safety and tolerability; [15]) was 4 (31) n (%) and the “Dehydration, patients with AE” value (Safety and tolerability; [15]) was 1 (8) n (%). For the same compound, the “Diarrhoea, patients with AE” value (Safety and tolerability; [15]) was 0 n (%), the “Dizziness, patients with AE” value (Safety and tolerability; [15]) was 1 (8) n (%) and the “Dyspnoea, patients with AE” value (Safety and tolerability; [15]) was 2 (15) n (%). The “Fatigue, patients with AE” value (Safety and tolerability; [15]) was 3 (23) n (%), the “Headache, patients with AE” value (Safety and tolerability; [15]) was 3 (23) n (%) and the “Hypokalaemia, patients with AE” value (Safety and tolerability; [15]) was 0 n (%). The “Hyponatraemia, patients with AE” value (Safety and tolerability; [15]) was 2 (15) n (%), the “Nausea, patients with AE” value (Safety and tolerability; [15]) was 3 (23) n (%) and the “Vomiting, patients with AE” value (Safety and tolerability; [15]) was 3 (23) n (%). For the same compound, the “Abdominal pain, patients with AE” value (Safety and tolerability; [16]) was 3 (23) n (%), the “Anaemia, patients with AE” value (Safety and tolerability; [16]) was 3 (23) n (%) and the “Asthenia, patients with AE” value (Safety and tolerability; [16]) was 2 (15) n (%). For the same compound, the “Constipation, patients with AE” value (Safety and tolerability; [16]) was 2 (15) n (%), the “Cough, patients with AE” value (Safety and tolerability; [16]) was 4 (31) n (%) and the “Decreased appetite, patients with AE” value (Safety and tolerability; [16]) was 3 (23) n (%). For the same compound, the “Dehydration, patients with AE” value (Safety and tolerability; [16]) was 3 (23) n (%), the “Diarrhoea, patients with AE” value (Safety and tolerability; [16]) was 4 (31) n (%) and the “Dizziness, patients with AE” value (Safety and tolerability; [16]) was 2 (15) n (%). For the same compound, the “Dyspnoea, patients with AE” value (Safety and tolerability; [16]) was 1 (8) n (%), the “Fatigue, patients with AE” value (Safety and tolerability; [16]) was 3 (23) n (%) and the “Headache, patients with AE” value (Safety and tolerability; [16]) was 0 n (%). For the same compound, the “Hypokalaemia, patients with AE” value (Safety and tolerability; [16]) was 2 (15) n (%), the “Hyponatraemia, patients with AE” value (Safety and tolerability; [16]) was 1 (8) n (%) and the “Nausea, patients with AE” value (Safety and tolerability; [16]) was 1 (8) n (%). The “Vomiting, patients with AE” value (Safety and tolerability; [16]) was 2 (15) n (%) and the “Abdominal pain, patients with AE” value (Safety and tolerability; Pevonedistat 15 mg m^−2 + itraconazole (n = 6)) was 1 (17) n (%).
